Data: ChEMBL document CHEMBL1133729, “Design, synthesis, and structure-activity relationships of phthalimide-phenylpiperazines: a novel series of potent and selective alpha(1)(a)-adrenergic receptor antagonists” (J Med Chem, 2000)

What was measured:
[1] = molecular target: Adrenergic receptors; alpha-1 A & B (Homo sapiens) (UniProt P35348+P35368); assay: Ratio of binding affinity towards Alpha1b to Alpha-1A; assay type: protein assay
Method in brief: (§1)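 Human α1a, α1b and α1d cDNAs transiently expressed in COS-1 cells (DEAE-dextran); membranes harvested 72 h post-transfection. Competition versus 50 pM [125I]HEAT (final), 0.1 pM–10 μM test compound in half-log steps, in TNE buffer pH 7.4. Membrane protein 0.1 μg (α1a, α1b) or 2.6 μg (α1d); 1 h at 25 °C. Filtration, scintillation counting; Ki = IC50/(1 + [L]/Kd). Ratios are subtype Ki over α1a Ki.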

[2] = molecular target: T1, Alpha-1A adrenergic receptor (Homo sapiens, UniProt P35348); assay: Binding affinity towards cloned human alpha-1A adrenergic receptor was determined using [125]-HEAT as radioligand
T1 sequence (P35348 whole entry): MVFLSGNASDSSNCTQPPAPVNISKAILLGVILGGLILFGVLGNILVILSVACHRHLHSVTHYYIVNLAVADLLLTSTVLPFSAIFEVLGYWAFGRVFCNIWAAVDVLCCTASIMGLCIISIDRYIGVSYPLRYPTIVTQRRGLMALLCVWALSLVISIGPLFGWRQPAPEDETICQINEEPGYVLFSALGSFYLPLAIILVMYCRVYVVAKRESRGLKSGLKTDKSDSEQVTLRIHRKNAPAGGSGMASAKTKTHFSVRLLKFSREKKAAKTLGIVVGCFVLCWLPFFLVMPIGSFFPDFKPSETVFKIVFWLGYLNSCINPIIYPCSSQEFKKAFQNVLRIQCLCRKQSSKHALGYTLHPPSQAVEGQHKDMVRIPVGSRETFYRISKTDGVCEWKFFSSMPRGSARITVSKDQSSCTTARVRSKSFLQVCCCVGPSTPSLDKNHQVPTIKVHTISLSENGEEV

[3] = molecular target: T2, Alpha-1B adrenergic receptor (Homo sapiens, UniProt P35368); assay: Binding affinity towards cloned human alpha-1B adrenergic receptor was determined using [125]-HEAT as radioligand; method in brief: as §1
T2 sequence (P35368 whole entry): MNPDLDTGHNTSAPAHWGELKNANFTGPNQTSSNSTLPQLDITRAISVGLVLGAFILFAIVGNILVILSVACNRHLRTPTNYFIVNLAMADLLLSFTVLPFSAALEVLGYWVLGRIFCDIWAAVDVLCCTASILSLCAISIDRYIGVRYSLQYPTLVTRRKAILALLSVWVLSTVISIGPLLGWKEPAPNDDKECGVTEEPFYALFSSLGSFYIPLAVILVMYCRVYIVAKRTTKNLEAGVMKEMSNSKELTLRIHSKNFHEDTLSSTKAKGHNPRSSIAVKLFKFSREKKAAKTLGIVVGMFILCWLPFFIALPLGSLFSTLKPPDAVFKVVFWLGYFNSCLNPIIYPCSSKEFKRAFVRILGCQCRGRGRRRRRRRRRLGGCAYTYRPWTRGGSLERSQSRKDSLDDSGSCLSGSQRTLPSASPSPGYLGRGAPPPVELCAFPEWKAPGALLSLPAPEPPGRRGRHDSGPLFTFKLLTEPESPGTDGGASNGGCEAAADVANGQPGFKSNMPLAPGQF

[4] = molecular target: T3, Alpha-1D adrenergic receptor (Homo sapiens, UniProt P25100); assay: Binding affinity towards cloned human alpha-1D adrenergic receptor was determined using [125]-HEAT as radioligand; method in brief: as §1
T3 sequence (P25100 whole entry): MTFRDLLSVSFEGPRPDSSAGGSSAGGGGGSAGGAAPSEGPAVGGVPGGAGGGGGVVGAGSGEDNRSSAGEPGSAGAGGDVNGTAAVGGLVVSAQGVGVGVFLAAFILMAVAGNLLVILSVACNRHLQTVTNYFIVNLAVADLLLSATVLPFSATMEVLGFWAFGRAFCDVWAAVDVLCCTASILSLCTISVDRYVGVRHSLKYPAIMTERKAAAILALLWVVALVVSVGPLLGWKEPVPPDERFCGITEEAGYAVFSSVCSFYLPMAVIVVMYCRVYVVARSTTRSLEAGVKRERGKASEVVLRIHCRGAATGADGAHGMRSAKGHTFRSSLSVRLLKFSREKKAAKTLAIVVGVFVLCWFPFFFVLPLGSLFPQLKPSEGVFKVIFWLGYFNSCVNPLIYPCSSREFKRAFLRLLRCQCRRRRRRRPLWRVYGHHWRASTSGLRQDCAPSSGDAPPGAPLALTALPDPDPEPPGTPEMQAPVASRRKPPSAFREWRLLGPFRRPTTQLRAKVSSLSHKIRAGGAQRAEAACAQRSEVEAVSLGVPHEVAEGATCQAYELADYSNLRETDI

[5] = system: Alpha-1D/Alpha-1A adrenergic receptor (Homo sapiens); assay: Ratio of binding affinity towards Alpha1d to Alpha-1A

For `COC(CNC(=O)c1ccc2c(c1)C(=O)N(c1cccc(F)c1)C2=O)CN1CCN(c2ccccc2OC(C)C)CC1` (stereo not given), the Ratio [1] was > 290, the Ki [2] was 6.9 nM and the Ki [3] was > 2000 nM. It also gave a Ki [4] of 407 nM.

For `CC(C)Oc1ccccc1N1CCN(CC(O)CNC(=O)c2ccc3c(c2)C(=O)N(c2ccc(Cl)c(Cl)c2)C3=O)CC1` (stereo not given), the Ratio [1] was 1030, the Ki [2] was 1.19 nM and the Ki [3] was 1230 nM. It also gave a Ratio [5] of 43 and a Ki [4] of 51 nM.

`CC(C)Oc1ccccc1N1CCN(C[C@@H](O)CNC(=O)c2ccc3c(c2)C(=O)N(c2ccc(O)cc2)C3=O)CC1` was tested, and the Ratio [1] was > 4350, the Ki [2] was 0.46 nM and the Ki [3] was > 2000 nM. It also gave a Ki [4] of 137 nM.

With `CC(C)Oc1ccccc1N1CCN(CC(O)CNC(=O)c2ccc3c(c2)C(=O)N(c2cccc(Cl)c2)C3=O)CC1` (stereo not given) the Ratio [1] was 800, the Ki [2] was 0.76 nM and the Ki [3] was 605 nM. For the same compound, the Ratio [5] was 54 and the Ki [4] was 41 nM.

`CC(C)Oc1ccccc1N1CCN(CCCNC(=O)c2ccc3c(c2)C(=O)N(c2ccc(O)cc2)C3=O)CC1` was tested, and the Ratio [1] was 1270, the Ki [2] was 0.2 nM and the Ki [3] was 255 nM. It also gave a Ratio [5] of 50 and a Ki [4] of 10 nM.

For `CCOc1ccccc1N1CCN(CC(O)CNC(=O)c2ccc3c(c2)C(=O)N(c2cccc(F)c2)C3=O)CC1` (stereo not given), the Ratio [1] was > 470, the Ki [2] was 4.25 nM and the Ki [3] was > 2000 nM. The Ki [4] was 137 nM.

With `CC(C)Oc1ccccc1N1CCN(C[C@H](O)CNC(=O)c2ccc3c(c2)C(=O)N(c2cccc(F)c2)C3=O)CC1` the Ratio [1] was > 250, the Ki [2] was 8 nM and the Ki [3] was > 2000 nM. The Ki [4] was 63 nM.

In the case of `COc1ccc(N2C(=O)c3ccc(C(=O)NCC(O)CN4CCN(c5ccccc5OC(C)C)CC4)cc3C2=O)cc1` (stereo not given), the Ki [3] is reported as > 2000 nM and the Ki [4] is reported as 51 nM.

`CC(C)Oc1ccccc1N1CCN(CC(O)CNC(=O)c2ccc3c(c2)C(=O)N(c2ccc(Cl)cc2)C3=O)CC1` (stereo not given) gave a Ratio [1] of 640, a Ki [2] of 0.95 nM and a Ki [3] of 606 nM. It also gave a Ki [4] of 55 nM.

In the case of `COc1ccc(N2C(=O)c3ccc(C(=O)NCC(O)CN4CCN(c5ccccc5OC(C)C)CC4)cc3C2=O)cc1OC` (stereo not given), the Ratio [1] is reported as > 2040, the Ki [2] is reported as 0.98 nM and the Ki [3] is reported as > 2000 nM. For the same compound, the Ratio [5] was 57 and the Ki [4] was 56 nM.

For `Cc1cccc(N2C(=O)c3ccc(C(=O)NCC(O)CN4CCN(c5ccccc5OC(C)C)CC4)cc3C2=O)c1` (stereo not given), the Ratio [1] was > 2220, the Ki [2] was 0.9 nM and the Ki [3] was > 2000 nM. It also gave a Ki [4] of 73 nM.

For `CC(C)Oc1ccccc1N1CCN(CC(O)CNC(=O)c2ccc3c(c2)C(=O)N(c2cccc(F)c2)C3=O)CC1` (stereo not given), the Ratio [1] was > 1220, the Ki [2] was 1.5 nM and the Ki [3] was > 2000 nM. For the same compound, the Ki [4] was 75 nM.

With `CC(C)Oc1ccccc1N1CCN(CC(O)CNC(=O)c2ccc3c(c2)C(=O)N(c2ccc(F)cc2)C3=O)CC1` (stereo not given) the Ratio [1] was > 1100, the Ki [2] was 1.5 nM and the Ki [3] was > 1660 nM. It also gave a Ki [4] of 111 nM.

Work on `CC(C)Oc1ccccc1N1CCN(CCCNC(=O)c2ccc3c(c2)C(=O)N(c2ccc(N(C)C)cc2)C3=O)CC1` yielded a Ratio [1] of 2580, a Ki [2] of 0.18 nM and a Ki [3] of 465 nM. For the same compound, the Ki [4] was 15 nM.

`COc1ccccc1N1C(=O)c2ccc(C(=O)NCC(O)CN3CCN(c4ccccc4OC(C)C)CC3)cc2C1=O` (stereo not given) showed a Ratio [1] of 1110, a Ki [2] of 1.47 nM and a Ki [3] of 1640 nM. For the same compound, the Ki [4] was 72 nM.

In the case of `Cc1ccc(N2C(=O)c3ccc(C(=O)NCC(O)CN4CCN(c5ccccc5OC(C)C)CC4)cc3C2=O)cc1` (stereo not given), the Ratio [1] is reported as > 3030, the Ki [2] is reported as 0.66 nM and the Ki [3] is reported as > 2000 nM. It also gave a Ki [4] of 62 nM.

`COc1cc(N2C(=O)c3ccc(C(=O)NCC(O)CN4CCN(c5ccccc5OC(C)C)CC4)cc3C2=O)cc(OC)c1OC` (stereo not given) was tested, and the Ratio [1] was > 1640, the Ki [2] was 1.22 nM and the Ki [3] was > 2000 nM. For the same compound, the Ratio [5] was 125 and the Ki [4] was 152 nM.

`COc1ccc(N2C(=O)c3ccc(C(=O)NC[C@H](O)CN4CCN(c5ccccc5OC(C)C)CC4)cc3C2=O)cc1` was tested, and the Ki [3] was > 1750 nM and the Ki [4] was 124 nM.

For `COc1ccc(N2C(=O)c3ccc(C(=O)NC[C@@H](O)CN4CCN(c5ccccc5OC(C)C)CC4)cc3C2=O)cc1`, the Ki [3] was > 2000 nM and the Ki [4] was 52 nM.

In the case of `COc1ccccc1N1CCN(CC(O)CNC(=O)c2ccc3c(c2)C(=O)N(c2cccc(F)c2)C3=O)CC1` (stereo not given), the Ratio [1] is reported as > 90, the Ki [2] is reported as 22 nM and the Ki [3] is reported as > 2000 nM. It also gave a Ki [4] of 540 nM.

For `CC(C)Oc1ccccc1N1CCN(CC(O)CNC(=O)c2ccc3c(c2)C(=O)N(c2ccc(N(C)C)cc2)C3=O)CC1` (stereo not given), the Ratio [1] was > 2000, the Ki [2] was 0.8 nM and the Ki [3] was > 2000 nM. For the same compound, the Ki [4] was 40 nM.

In the case of `CC(C)Oc1ccccc1N1CCN(CC(O)CNC(=O)c2ccc3c(c2)C(=O)N(c2ccc(C(C)(C)C)cc2)C3=O)CC1` (stereo not given), the Ratio [1] is reported as > 650, the Ki [2] is reported as 3.05 nM and the Ki [3] is reported as > 2000 nM. The Ki [4] was 75 nM.

With `CC(C)Oc1ccccc1N1CCN(CC(O)CNC(=O)c2ccc3c(c2)C(=O)N(c2ccc(O)cc2)C3=O)CC1` (stereo not given) the Ratio [1] was > 2270, the Ki [2] was 0.88 nM and the Ki [3] was > 2000 nM. For the same compound, the Ki [4] was 28 nM.

With `CC(C)Oc1ccccc1N1CCN(CC(O)CNC(=O)c2ccc3c(c2)C(=O)N(c2ccc([N+](=O)[O-])cc2)C3=O)CC1` (stereo not given) the Ratio [1] was > 1110, the Ki [2] was 1.8 nM and the Ki [3] was > 2000 nM. It also gave a Ki [4] of 38 nM.

With `CC(C)Oc1ccccc1N1CCN(CC(O)CNC(=O)c2ccc3c(c2)C(=O)N(c2ccccc2)C3=O)CC1` (stereo not given) the Ratio [1] was > 1820, the Ki [2] was 0.9 nM and the Ki [3] was > 2000 nM. It also gave a Ratio [5] of 72 and a Ki [4] of 65 nM.
